Most compounds without a hit are left out; they make up all but 2.8% or so of the library.
pPAFAH inh: pPAFAH (human) enzyme inhibition | AID 463082 | inhibition, % at 3.39 µM | recombinant pPAFAH, FP-rhodamine probe fluorescence polarization | actives 1.5% (n = 330,000) | Q13093;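 active = inhibition above the mean inhibition across the screen plus 3 SD, cut at about 25% in these data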;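 note: inhibitors block binding of the rhodamine activity-based probe so polarization drops; 0% = enzyme with DMSO and 100% = wells lacking pPAFAH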
Target sequence (Q13093 whole entry, looked up): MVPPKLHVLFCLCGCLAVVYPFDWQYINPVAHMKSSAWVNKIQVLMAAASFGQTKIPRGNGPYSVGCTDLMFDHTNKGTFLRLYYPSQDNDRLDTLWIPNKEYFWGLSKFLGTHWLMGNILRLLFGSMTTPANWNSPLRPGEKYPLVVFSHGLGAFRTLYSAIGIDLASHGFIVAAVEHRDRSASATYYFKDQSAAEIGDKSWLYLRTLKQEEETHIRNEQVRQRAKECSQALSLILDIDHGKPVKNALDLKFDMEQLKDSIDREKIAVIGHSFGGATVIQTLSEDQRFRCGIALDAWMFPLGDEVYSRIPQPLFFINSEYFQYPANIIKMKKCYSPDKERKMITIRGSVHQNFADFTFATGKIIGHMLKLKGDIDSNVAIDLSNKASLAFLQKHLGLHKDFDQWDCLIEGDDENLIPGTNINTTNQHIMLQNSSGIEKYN
PAFAH2 FP inh: PAFAH2 (human) inhibition; Q99487; recombinant PAFAH2, FP-rhodamine activity probe, fluorescence polarization; inhibition, % at 3.39 µM; actives 0.99% (n = 340,000); AID 492956;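 active = inhibition above the mean over all tested compounds plus 3 SD, cut at about 30% in these data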;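 note: inhibitors block probe labeling of enzyme so polarization drops; 0% = enzyme with DMSO and 100% = wells lacking PAFAH2 protein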
PAFAH1B2 FP inh: inhibitors of human PAFAH1B2. recombinant PAFAH1B2, FP-rhodamine activity probe, fluorescence polarization. inhibition, % at 3.39 µM. actives 1.2% (n = 340,000). AID 492953;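 active = inhibition above the mean of all tested compounds plus 3 SD, cut at about 24% in these data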;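 note: 0% = enzyme with DMSO and 100% = wells lacking PAFAH1B2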
Target sequence (P68402 whole entry, looked up): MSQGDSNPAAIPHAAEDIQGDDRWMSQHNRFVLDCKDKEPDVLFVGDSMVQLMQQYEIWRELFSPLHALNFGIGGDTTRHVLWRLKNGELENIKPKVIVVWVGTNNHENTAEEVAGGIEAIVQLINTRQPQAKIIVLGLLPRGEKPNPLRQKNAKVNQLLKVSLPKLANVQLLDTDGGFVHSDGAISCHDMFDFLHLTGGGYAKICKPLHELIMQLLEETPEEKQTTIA
PAFAH1B3 FP inh: inhibitors of human PAFAH1B3. actives 0.28% (n = 340,000). inhibition, % at 3.39 µM. recombinant PAFAH1B3, FP-rhodamine probe, fluorescence polarization. Q15102;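 active = inhibition above the screen-wide average of all tested compounds plus 3 SD, cut at about 25% in these data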;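 note: 0% = enzyme with DMSO only and 100% = wells lacking PAFAH1B3 protein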
HTRA1 inhibitor: inhibitors of human serine peptidase HTRA1; Q92743; recombinant HTRA1, FP-rhodamine activity-based probe, fluorescence polarization; inhibition, % at 5.96 µM; actives 0.5% (n = 340,000); in the data active = inhibition above about 36%;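 note: 0% = enzyme with DMSO and 100% = wells lacking enzyme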
mABHD4 FP: inhibitors of mouse ABHD4. Q8VD66. purified mABHD4, FP-Rh probe fluorescence polarization. inhibition, % at 8.92 µM. actives 0.54% (n = 370,000). AID 720543;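 active = inhibition exceeding the mean over every tested compound plus 3 SD, cut at about 30% in these data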;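 note: 0% = plate median of compound wells and 100% = S159A mutant with DMSO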
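System: mouse ABHD4 enzyme, wild type / Medium: HEPES pH 7.0, NaCl, Pluronic buffer / Reagent: FP-Rh activity-based fluorescent probe / Control set: S159A mutant high control, sample median low control / Detection: fluorescence polarization with parallel and perpendicular emission, 525/598 nm / Schedule: 45 min + 60 min at 25 °C / Compound dosing: 8.92 µM, single dose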
* = called active by the depositor; / = no result shown.

SMILES | pPAFAH inh | PAFAH2 FP inh | PAFAH1B2 FP inh | PAFAH1B3 FP inh | HTRA1 inhibitor | mABHD4 FP
O=C(NNS(=O)(=O)c1cccc(Cl)c1)c1cc(-c2ccc(F)cc2)nc2ccccc12 | 1.9 | -4.3 | 39.9* | -5.9 | -26.6 | -16.7
CCn1c(=O)n(CC(=O)N2CCCN(Cc3ccccc3)CC2)c(=O)c2ccccc21 | / | / | / | / | / | 3.5
Cc1cccc(Nc2nnc(SC/C(O)=C(\C#N)c3nc4ccccc4[nH]3)s2)c1C | 28.1* | 10.9 | 21.4 | 8.5 | 16.1 | -2.0
O=C(O)c1cc(NS(=O)(=O)c2cccs2)cc(NS(=O)(=O)c2cccs2)c1 | 3.3 | 10.7 | 25.5* | 2.8 | 5.0 | 6.5
O=C(O)c1cc(NS(=O)(=O)c2ccc3ccccc3c2)ccc1O | 2.9 | 21.3 | 48.0* | 5.2 | -11.5 | -11.0
CCOC(=O)Cn1c(=O)oc2cc(S(=O)(=O)Nc3cccc(C)c3)ccc21 | 25.8* | 7.2 | 3.1 | -5.6 | 0.8 | -4.6
CCOc1ccc(NS(=O)(=O)c2ccc3c(c2)N(C(C)=O)CCS3)cc1 | 31.8* | 5.3 | -0.6 | 3.2 | 1.3 | 0.0
COc1ccc(-c2c(Cc3ccccc3)nc(NC(=O)c3ccccc3)n2Cc2ccc(OC)cc2OC)cc1 | / | / | / | / | / | 5.7
Cc1ccc(N=C2NC(=O)/C(=C/c3cccn3C)S2)c(C)c1 | 25.3* | 11.6 | 10.8 | 6.9 | -2.7 | -1.6
N#CCC(=O)NN=C1CCCCCCCCCCC1 | 2.9 | 2.6 | 25.6* | 4.7 | 1.7 | -4.0
CCOC(=O)C1CCCN(C(=O)Cc2c(C(=O)O)[nH]c3ccccc23)C1 (stereo not drawn) | 9.1 | 4.7 | 33.8* | 8.2 | 2.8 | 0.7
O=C1C(NC(=O)C(F)(F)Br)CCCCN1Cc1cccc(C(F)(F)F)c1 (stereo not drawn) | / | / | / | / | / | -5.7
Cc1ccc(S(=O)(=O)N(C)[C@H]2C[C@H]3c4cc(N5CCOCC5)ccc4CCN3C[C@H]2[C@H](C)O)cc1 | / | / | / | / | / | -1.1
CCn1c(COc2ccccc2)nnc1SCC(=O)Nc1ccc(S(=O)(=O)Nc2cc(C)nc(C)n2)cc1 | / | / | / | / | / | 2.6
COc1ccc(NS(=O)(=O)c2ccc(OC)c(NC(=O)CNC(=O)c3ccc(OC)cc3)c2)cc1 | 18.0 | -8.0 | 2.3 | -1.0 | -5.6 | -2.8
CCOC(=O)[C@]12CCCCC/C=C\1N(CCc1ccc(Cl)cc1)C(=O)[C@H]2CC(=O)NCc1ccc(C)o1 | / | / | / | / | / | -4.9
O=C(NCCc1ccccc1)c1ccccc1Cl | -4.8 | 2.9 | -4.9 | 9.5 | 3.4 | -4.5
CCCCOC(=O)Nc1nnc(CCc2ccccc2)s1 | 26.4* | -1.5 | 6.6 | 3.5 | -6.0 | 6.0
O=c1/c(=C\c2cc([N+](=O)[O-])cc([N+](=O)[O-])c2O)sc2nc3ccccc3n12 | 25.6* | 14.3 | 3.9 | 1.4 | 6.1 | /
C/C=C/c1ccc(OCCOc2cc(C=O)ccc2OC)c(OC)c1 | 27.7* | 4.7 | 8.2 | -2.9 | -31.7 | -4.9
COC[C@@H]1CCCN1c1cccc2c1S(=O)(=O)N1CC[C@H](C1)O2 | / | / | / | / | / | -4.1
Cc1ccc(NC(=O)COC(=O)c2ccc([N+](=O)[O-])s2)c(C)c1 | 10.7 | 38.5* | 16.5 | 28.1* | 28.4 | 3.8
Cc1cccc(OCC(=O)NCC(=O)N/N=C/c2cc(Br)cc(Br)c2O)c1 | 24.0 | 13.4 | 34.0* | 7.7 | 18.0 | -6.2
Nc1cccc(Nc2ccccc2)c1 | 1.2 | -1.7 | 5.2 | 5.3 | 15.1 | -2.7
CCOC(=O)c1ccccc1NC(=O)CSc1nnc(C)c(=O)[nH]1 | 2.0 | 7.5 | 34.4* | 12.0 | 4.7 | 3.4
SMILES | pPAFAH inh | PAFAH2 FP inh | PAFAH1B2 FP inh | PAFAH1B3 FP inh | HTRA1 inhibitor | mABHD4 FP
Cc1ccc(-c2cc(-c3nnc(SCc4cccc5ccccc45)n3N)[nH]n2)cc1 | / | / | / | / | / | -10.0
CCC(C)[C@H]1CNC(=S)N1CCc1cc(C(F)(F)F)cc(C(F)(F)F)c1 (stereo partly drawn) | 27.1* | -4.8 | 3.2 | 18.9 | -35.8 | -7.2
O=C(COc1ccccc1)Nc1ccccc1F | 4.2 | 2.4 | 3.0 | 9.8 | 4.4 | 4.4
O=C(CCc1ccccc1-c1ccccc1CCNC(=O)c1c(F)cccc1F)NCc1ccccc1 | / | / | / | / | / | -20.4
CCOC(=O)C1CCN(C(=O)c2cc3cc4cc(OC)ccc4nc3o2)CC1 | 29.1* | 5.3 | 0.7 | -3.2 | -6.3 | 3.9
CCC(CC)C1C(C#N)=C(N)Oc2cc(C)oc(=O)c21 (stereo not drawn) | -0.9 | -0.6 | 3.6 | 3.0 | 0.8 | -9.2
O=C(O)c1ccc2c(c1)C(=O)/C(=C/c1ccccc1)C2=O | 27.4* | 12.8 | 20.8 | 39.3* | 7.0 | 30.8*
N#C/C(=C\c1cccnc1)C(=O)Nc1ccccc1[N+](=O)[O-] | 26.5* | -3.0 | 13.1 | 10.8 | 2.8 | 16.5
Cc1ccccc1S(=O)(=O)N1[C@@H](c2ccc(Br)cc2)C(C(=O)O)=CC[C@H]1c1ccc(Cl)cc1 | 6.6 | 5.3 | 83.6* | -4.9 | -80.3 | -12.3
CCCCCn1c(NC(=O)c2ccco2)c(S(=O)(=O)c2ccc(C)cc2)c2nc3ccccc3nc21 | 11.3 | 42.5* | 29.9* | 57.4* | -34.5 | -5.7
Nc1ccc(SCc2cccnc2)cc1 | 1.7 | 4.3 | 6.9 | -1.0 | 6.3 | -0.9
CCCCn1c(NS(=O)(=O)c2ccccc2)c(S(=O)(=O)c2ccc(C)cc2)c2nc3ccccc3nc21 | 9.7 | 57.0* | 35.9* | 65.5* | 17.4 | -3.9
Cc1cccc(-c2nnc(SCC(=O)c3ccc(F)cc3)n2C)c1 | / | / | / | / | / | 2.5
CC(=O)c1nn(-c2cccc(Br)c2)cc1C(=O)c1ccco1 | 25.2* | 5.2 | -3.7 | 8.1 | -3.1 | -4.6
CCc1ccc(NC(=O)COC(=O)CC2CCCC2)cc1 | 26.4* | 76.1* | 1.6 | 6.3 | -4.7 | 5.6
COc1ccc(CN2C(NC(=O)OCc3ccccc3)=NC3=CC(C)(C)n4c(=O)n(-c5ccccc5)c(=O)n4C32)c(OC)c1 (stereo not drawn) | / | / | / | / | / | 2.8
CCC1C/C(=C/c2ccco2)C(=O)/C(=C/c2ccco2)C1 (stereo not drawn) | 36.7* | / | / | / | / | /
O=C(C[C@@H]1C/C=C\C[C@@H](Cc2ccc(F)cc2)C(=O)OC[C@@H](Cc2c[nH]c3ccccc23)NC1=O)NCCO | 25.3* | 3.0 | 21.2 | 5.5 | -4.5 | 2.6
C=CCn1c(SCC(=O)c2ccc(F)cc2)nnc1-c1ccc(F)cc1 | / | / | / | / | / | 0.7
CCc1cc2cc(C)ccc2nc1SCC(=O)N1CC(=O)Nc2ccccc21 | 29.1* | -10.7 | 0.3 | 7.3 | -61.9 | -24.5
O=C(CSc1nnc(CNC(=O)c2c(F)cccc2F)o1)NCCc1ccccc1 | 9.7 | 3.2 | -1.2 | 2.2 | 3.7 | 1.7

Source: PubChem (The Scripps Research Institute Molecular Screening Center)
